ChEMBL document CHEMBL1138786, “Synthesis of benzodithiol-2-yl-substituted nucleoside derivatives as lead compounds having anti-bovine viral diarrhea virus activity” (J Med Chem, 2004)
Values joined by “and” are separate entries in the source; they are usually repeats but may differ in a detail not shown here. Identical values can stand only once.

Columns and labels:
Bos taurus [1] = species: Bos taurus; test: Anti BVDV activity relative to ribavirin (Ribavirin EC50 0.61 and CC50 90.2); assay type: functional
[2] = Anti BVDV activity in MDBK (Madin-darby bovine kidney) cells (Ribavirin EC50 0.61 and CC50 90.2); assay type: functional, Bos taurus
Method in brief: (§1)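 MDBK cells in DMEM with 10% heat-inactivated horse serum, penicillin and streptomycin, seeded at 5 × 10^5 cells/ml and incubated overnight at 37 °C. Infected with about 100 focus forming units of BVDV (nose strain) in the presence of graded compound concentrations for 24 h. Monolayers washed with PBS, overlaid with medium containing bactoagar, incubated a further 24 h. Viral foci counted microscopically.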

[3] = Cytotoxicity in MDBK (Madin-darby bovine kidney) cells (Ribavirin EC50 0.61 and CC50 90.2); assay type: cell-based, Bos taurus; settings: cattle
Method in brief: (§2)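 Cell viability assay: MDBK cells at 2 × 10^4 per well, cultured with graded compound concentrations at 37 °C for 3 days. Viable cells measured colorimetrically with a water-soluble tetrazolium dye.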

[4] = Ratio of cytotoxicity to anti BVDV activity of the compound; set-up: species or system Bos taurus; settings: cattle; for selectivity ratio: read-out: CC50/EC50
[5] = Cytotoxicity in MDBK (Madin-darby bovine kidney) cells; assay type: cell-based, Bos taurus; settings: cattle; method in brief: as §2
Bos taurus [6] = species: Bos taurus; test: Anti BVDV activity relative to ribavirin; assay type: functional
[7] = Anti BVDV activity in MDBK (Madin-darby bovine kidney) cells; assay type: functional, Bos taurus; method in brief: as §1
[8] = Anti-bovine viral diarrhoea virus activity relative to ribavirin; assay type: functional, Bos taurus
Bos taurus [9] = species: Bos taurus; test: Anti BVDV activity relative to ribavirin (EC50 1.2 and CC50 >100); assay type: functional
[10] = Cytotoxicity in MDBK (Madin-darby bovine kidney) cells (Ribavirin EC50 1.2 and CC50 >100); assay type: cell-based, Bos taurus; settings: cattle; method in brief: as §2
[11] = Anti BVDV activity in MDBK (Madin-darby bovine kidney) cells (Ribavirin EC50 1.2 and CC50 >100); assay type: functional, Bos taurus; method in brief: as §1

Compound COC(=O)Nc1ccn([C@@H]2O[C@H](CO)C(O)[C@@H]2OC2Sc3ccccc3S2)c(=O)n1 (stereo partly drawn) has an EC50rel (Bos taurus [1]) of 82.5, an EC50 [2] of 50.3 µM and a CC50 [3] of 60.1 µM. The selectivity ratio [4] was 1.19.
In the case of Nc1ccn([C@H]2C[C@H](OC3Sc4ccccc4S3)[C@@H](CO)O2)c(=O)n1, the CC50 [5] is reported as 69.7 µM, the EC50rel (Bos taurus [6]) is reported as 46.1 and the EC50 [7] is reported as 69.1 µM. For the same compound, the selectivity ratio [4] was 1.
For Nc1ncnc2c1ncn2[C@@H]1O[C@H](CO)C(O)[C@@H]1OC1Sc2ccccc2S1 (stereo partly drawn), the CC50 [5] was 74.3 µM, the EC50rel (Bos taurus [6]) was 58.5 and the EC50 [7] was 39.2 µM. For the same compound, the selectivity ratio [4] was 1.89.
Compound CSc1ccccc1SCO[C@H]1C[C@H](n2cnc3c(O)nc(N)nc32)O[C@@H]1CO has a CC50 [5] of over 100 µM and an EC50 [7] of over 100 µM.
Nc1nc(O)c2ncn([C@@H]3O[C@H](CO)C(O)[C@@H]3OC3Sc4ccccc4S3)c2n1 (stereo partly drawn) showed a CC50 [5] of 73.2 µM, an EC50rel (Bos taurus [6]) of 21.5 and an EC50 [7] of 14.4 µM. The selectivity ratio [4] was 5.09.
Work on O=c1ccn([C@@H]2O[C@H](CO)C(OC3Sc4ccccc4S3)[C@@H]2OC2Sc3ccccc3S2)c(=O)[nH]1 (stereo partly drawn) yielded a CC50 [5] of 48 µM, an EC50rel (Bos taurus [6]) of under 71.7 and an EC50 [7] of under 48 µM.
Nc1ncnc2c1ncn2[C@H]1C[C@H](OC2Sc3ccccc3S2)[C@@H](CO)O1 gave a CC50 [5] of 68.4 µM, an EC50rel (Bos taurus [6]) of 42.5 and an EC50 [7] of 63.8 µM. For the same compound, the selectivity ratio [4] was 1.1.
With O=c1ccn([C@@H]2O[C@H](CO)C(O)[C@@H]2OC2Sc3ccccc3S2)c(=O)[nH]1 (stereo partly drawn) the CC50 [5] was 67.3 µM, the EC50rel (Bos taurus [6]) was 84.6 and the EC50 [7] was 56.7 µM. For the same compound, the selectivity ratio [4] was 1.19.
For CSc1ccccc1SCO[C@H]1C[C@H](n2cc(C)c(=O)[nH]c2=O)O[C@@H]1CO, the CC50 [5] was over 100 µM, the EC50rel (Bos taurus [6]) was 59.7 and the EC50 [7] was 89.6 µM. For the same compound, the selectivity ratio [4] was over 1.1.
Work on Cc1cn([C@H]2C[C@H](OC3Sc4ccccc4S3)[C@@H](C)O2)c(=O)[nH]c1=O yielded a CC50 [5] of 81.3 µM, an EC50rel (Bos taurus [6]) of 57.8 and an EC50 [7] of 86.7 µM. For the same compound, the selectivity ratio [4] was 0.93.
Work on CSc1ccccc1SCO[C@H]1C[C@H](n2cnc3c(N)ncnc32)O[C@@H]1CO yielded a CC50 [5] of over 100 µM and an EC50 [7] of over 100 µM.
Work on Nc1ccn([C@@H]2O[C@H](CO)C(O)[C@@H]2OC2Sc3ccccc3S2)c(=O)n1 (stereo partly drawn) yielded a CC50 [5] of 70.4 µM, an EC50rel (Bos taurus [6]) of 42.5 and an EC50 [7] of 28.5 µM. For the same compound, the selectivity ratio [4] was 2.47.
For Cc1cn([C@H]2C[C@H](OC3Sc4ccccc4S3)[C@@H](CO)O2)c(=O)[nH]c1=O, the CC50 [5] was 72.4 µM, the EC50rel [8] was 31.2 and the EC50 [7] was 46.8 µM. It also gave a selectivity ratio [4] of 1.5.
Nc1nc(O)c2ncn([C@H]3C[C@H](OC4Sc5ccccc5S4)[C@@H](CO)O3)c2n1 showed a CC50 [5] of over 100 µM, an EC50rel (Bos taurus [6]) of 52.9 and an EC50 [7] of 79.4 µM. It also gave a selectivity ratio [4] of over 1.3.
OC[C@H]1O[C@@H](n2cnc3c(O)ncnc32)[C@@H](OC2Sc3ccccc3S2)C1O (stereo partly drawn) gave an EC50rel (Bos taurus [9]) of 15.3, a CC50 [10] of 59.2 µM and an EC50 [11] of 18.4 µM. It also gave a selectivity ratio [4] of 3.21.
CSc1ccccc1SCO[C@H]1C[C@H](n2ccc(N)nc2=O)O[C@@H]1CO gave a CC50 [5] of over 100 µM and an EC50 [7] of over 100 µM.
Work on NC(=O)c1ncn([C@@H]2O[C@H](CO)[C@@H](O)[C@H]2O)n1 [RIBAVIRIN] yielded a CC50 [5] of over 100 µM, an EC50rel (Bos taurus [6]) of 1 and an EC50rel [8] of 1. For the same compound, the EC50 [7] was 1.5 µM and 0.67 µM and the CC50/EC50 [4] was < 150 and > 67.
Compound O=c1ccn([C@@H]2O[C@H](CO)C(OC3Sc4ccccc4S3)[C@@H]2O)c(=O)[nH]1 (stereo partly drawn) has a CC50 [5] of 73.9 µM, an EC50rel (Bos taurus [6]) of 75.5 and an EC50 [7] of 50.6 µM. It also gave a selectivity ratio [4] of 1.46.
For COC1Sc2ccccc2S1, the CC50 [5] was over 100 µM and the EC50 [7] was over 100 µM.
